# Measurements from different studies.
# Compare with care: the assays were run in different laboratories.
# Target: Beta-1 adrenergic receptor (ADRB1, Homo sapiens, UniProt P08588)
# Tested at: 10 µM
SMILES,test,inhibition [%]
O=C1N=C(N2CCCCN2)S/C1=C\c1ccc(F)cc1O,"ligand displacement, radioligand",< 10
C[C@H](c1ccc(F)cc1)N(Cc1ccc(Cl)c(C(=O)O)c1)C(=O)c1cnc2ccccc2c1,cell-free assay,-0.35
CCN(CC)c1ccc(C2Nc3ccc(C(=O)c4ccccc4)cc3NC3=C2C(=O)CC(C)(C)C3)cc1 (centres unmarked),"ligand displacement, radioligand",-1
O=C(c1ccc(F)cc1)N(Cc1ccccc1)C1CCCCC1,cell-free assay,4
CCN(Cc1ccccc1C(F)(F)F)C(=O)C1CCN(S(=O)(=O)c2ccc3[nH]ncc3c2)CC1,"ligand displacement, radioligand",3
NS(=O)(=O)c1cc(NC(=O)C2(c3ccccc3Cl)CC2)ccc1Oc1cccc(Cl)c1,cell-free assay,-3.09
CCCNc1nc2ccccc2n1Cc1ccc(Cl)cc1,ligand displacement,19.5
O=C(Nc1ccc(S(=O)(=O)N2CCC(Cl)CC2)cc1)c1ccc([N+](=O)[O-])o1,"ligand displacement, radioligand",1
N#Cc1cc(Cn2c(N3CCCC3)nc3ccccc32)ccc1F,ligand displacement,-9.19
Ic1cccc2cnccc12,"ligand displacement, radioligand",2
Oc1cccc(Nc2nc(-c3ccc(F)cc3F)cs2)c1,cell-free assay,-36.5
